This is an account of results in ChEMBL document CHEMBL3351274, “Sensitization of tumor necrosis factor-related apoptosis-inducing ligand (TRAIL)-resistant primary prostate cancer cells by isoegomaketone from Perilla frutescens” (J Nat Prod, 2014).

For assay [1], the species on record is Homo sapiens. Briefly: Induction of apoptosis in human RC-58T/h/SA#4 cells at 20 uM after 24 hrs by annexin-V/propidium iodide staining-based flow cytometry relative to control. Format: functional, cell-based. In a few lines:
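RC-58T/h/SA#4 cells seeded at 1 × 10^5 cells/mL in 6-well plates and given 20 μM compound and/or 100 ng/mL TRAIL for 24 h. Cells washed in ice-cold PBS, labelled with annexin V Alexa Fluor 488 for 30 min at 4 °C in the dark, then with PI. Annexin V-positive fraction counted by flow cytometry; three independent experiments, means ± SD, Student's t-test.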

Assay [2] can be described thus: Induction of apoptosis in human RC-58T/h/SA#4 cells assessed as CHOP expression at 10 uM after 24 hrs by immunoblotting analysis relative to untreated control. Format: functional. In a few lines: (§1)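 RC-58T/h/SA#4 cells seeded at 5 × 10^4 cells/mL and cultured 24 h, then given compound across a concentration series or at fixed dose over a time course. Lysates were quantified by BCA. 10 μg protein/lane run on 12% SDS-PAGE and transferred to nitrocellulose. Blots probed for p53, CHOP and β-actin with HRP secondary and ECL.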
(In general: In western blotting, separated proteins are transferred to a membrane and probed.)

Assay [3] is described as follows: Induction of apoptosis in human RC-58T/h/SA#4 cells assessed as DR5 expression at 5 uM after 24 hrs by immunoblotting analysis relative to untreated control. Type of assay: functional.
Assay [4] in a line: Induction of apoptosis in human RC-58T/h/SA#4 cells assessed as CHOP expression at 2.5 uM after 24 hrs by immunoblotting analysis relative to untreated control. Type of assay: functional. The method in brief:
as §1

The species entered for assay [5] is Homo sapiens. Briefly: Sensitization of TRAIL-induced apoptosis in human RC-58T/h/SA#4 cells assessed as condensation of chromatin at 20 uM after 24 hrs by Hoechst 33258 staining-based fluorescence microscopy. Format: functional, cell-based. In a few lines:
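Cells seeded at 1 × 10^6/well and given 20 μM compound and/or 100 ng/mL TRAIL for 24 h. Cells fixed in 1% glutaraldehyde and stained with 5 μg/mL Hoechst 33258 for 10 min at room temperature. Nuclear fragmentation and chromatin condensation scored by fluorescence microscopy at ×400.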

A short description of assay [6]: Sensitization of TRAIL-induced apoptosis in human RC-58T/h/SA#4 cells assessed as PARP cleavage at 20 uM after 24 hrs by immunoblotting analysis in presence of Dr5 Fc chimera relative to untreated control. Format: functional. The method in brief:
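Cells pretreated 2 h with 100 ng/mL DR5 Fc chimera, then given 20 μM compound and/or 100 ng/mL TRAIL for 24 h. Total lysates immunoblotted (12% SDS-PAGE, nitrocellulose) for caspase-3, -8, -9 and PARP cleavage, with HRP secondary and ECL detection.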

The nature of assay [7]: Induction of apoptosis in human RC-58T/h/SA#4 cells assessed as CHOP expression at 5 uM after 24 hrs by immunoblotting analysis relative to untreated control. Format: functional. The method in brief:
as §1

Assay [8] is described as follows: Induction of apoptosis in human RC-58T/h/SA#4 cells assessed as AIF level in cytosol at 20 uM after 24 hrs by immunoblotting analysis relative to untreated control. Type of assay: functional. In a few lines: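 Cells grown in DMEM/10% FBS at 37 °C, 5% CO2, then treated 24 h with compound (20 μM) with or without TRAIL (100 ng/mL). Whole lysates were used for Bax and Bcl-2. Cytosolic and mitochondrial fractions were prepared with a mitochondria isolation kit for AIF and cytochrome c. Blotting used 10 μg protein/lane, 12% SDS-PAGE, nitrocellulose, overnight primary antibody at 4 °C and ECL detection.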

Assay [9] can be described thus: Induction of ROS generation in human RC-58T/h/SA#4 cells at 40 uM after 30 mins by flow cytometry (reference value: 1.9%). Format: functional. In general terms: In flow cytometry, cells or beads pass a laser one at a time.

Activity calls are given as the source filed them. No cut-off for these calls is given here.

On to `CC(C)/C=C/C(=O)c1ccoc1`, for which the outcome in the assay listed under Homo sapiens [1] and in the assay filed under Homo sapiens [5] was Active. Also, the Ratio came to 1.4 in [2]; 1.1 in assay [3]; 1.3 in assay [4]; 1 in assay [6]; 1.3 in [7]; 1.1 in assay [8]. The compound further came in with an Activity in assay [9] of 2.5%.
